A short description of assay [1]: (§1) Concentration required to inhibit Bis-ANS activity by recombinant heat shock protein 90 (rHSP90) conformational assay. Also on record: species or system Homo sapiens. In short, it runs like this: (§2)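 Compound at 100–0.3 µM or DMSO for 60 min at 37 °C, then bis-ANS (0.1 mM stock) for 30 min at 37 °C. Fluorescence read at ex 393/em 484 nm, minus a no-protein background. IC50 = 50% inhibition of bis-ANS signal versus DMSO; n = 2.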

Assay [2] can be described thus: Ratio of inhibitory concentration of rHsp90 and cell lysate Hsp90.
Assay [3] has as its target T1, Heat shock protein HSP90 (Homo sapiens, UniProt P07900+P08238). Kind of assay: […] human epidermal growth factor 2 (Her-2) degradation in MCF-7 cells. Format: cell-based. Conditions: mcf7. In short, it runs like this:
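MCF7 cells in DMEM with 10% FBS and 10 mM HEPES, treated at 65–70% confluence with compound (1000 nM down to 3 nM, half-log steps) for 16 h. Trypsinized cells stained with PE anti-Her-2 or PE isotype control (1 µg/mL, 15 min). Flow cytometry with 10,000 events; control-subtracted mean fluorescence versus DMSO cells. EC50 = 50% Her-2 degradation; n = 2.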

Assay [4] concerns the target T1, Heat shock protein HSP90. Briefly: Concentration required to inhibit biotin-GM binding to recombinant heat shock protein 90(rHsp90). Format: protein assay. In short, it runs like this: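 rHsp90 coated in PBS overnight at 4 °C. Compound at 100–0.3 µM or DMSO for 60 min at 37 °C. Then 10 µM biotinylated geldanamycin 60 min and 20 µg/mL streptavidin-phycoerythrin 60 min, both at 37 °C, with washes between. Fluorescence read at ex 485/em 580 nm, minus an uncoated-well background. % binding inhibition calculated versus DMSO.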

Assay [5] deals with T1, Heat shock protein HSP90. Briefly: Concentration of test compound required for inhibition of binding of rHsp90 in MCF-7 cell lysate. Format: cell-based. In short, it runs like this: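 Lysate incubated ± compound 30 min at 4 °C, then with biotin-GM on streptavidin magnetic beads 1 h at 4 °C. Beads washed three times and boiled in SDS sample buffer. Bound Hsp90 detected by Western blot and band quantitation. IC50 taken as half-maximal inhibition of binding.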

The target of assay [6] is T1, Heat shock protein HSP90. Described as §1. In short, it runs like this:
as §2

For the next assay, the system named is MCF7. Kind of assay: Inhibitory concentration of compound against MCF-7 cells by MTS assay. Format: functional, cell-based. To be noted: Homo sapiens. In short, it runs like this: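 MCF7 cells seeded at 2000/well in DMEM with 10% FBS and left overnight to adhere; final culture volume 100 µL. Viability read with MTS/PMS (mixed 20:1, 20 µL per well) as A490 after 2-4 h, with cell-free medium plus MTS-PMS as background. % viable cells taken relative to untreated cells; IC50 is the concentration giving 50% viable cells; n = 2.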

Structures are written as SMILES.

In the case of `C=CCNC1=C2C[C@@H](C)C[C@H](OC)[C@H](O)[C@@H](C)/C=C(\C)[C@H](OC(N)=O)[C@@H](OC)/C=C/C=C(\C)C(=O)NC(=CC1=O)C2=O`, in assay [1], the concentration for half-maximal inhibition (IC50) (usually the midpoint of a concentration-inhibition curve) was found to be 0.7 µM. The Ratio in assay [2] came out at 40.
As for `CO[C@H]1/C=C\C=C(/C)C(=O)NC2=CC(=O)C(NC(=O)OCC(C)C)=C(C[C@@H](C)C[C@H](OC)[C@H](O)[C@@H](C)/C=C(\C)[C@@H]1OC(N)=O)C2=O`, the IC50 against Heat shock protein HSP90 [3] stood at 0.12 µM; at Heat shock protein HSP90 [4] it was 4 µM; on Heat shock protein HSP90 [5], 0.003 µM; at Heat shock protein HSP90 [6] it was 4 µM; in the assay on MCF7, 0.18 µM. The Ratio in assay [2] was 1330.
As for `CO[C@H]1/C=C\C=C(/C)C(=O)NC2=CC(=O)C(NC(=O)c3ccc(CN4CCN(c5ccc(Cl)cc5)CC4)cc3)=C(C[C@@H](C)C[C@H](OC)[C@H](O)[C@@H](C)/C=C(\C)[C@@H]1OC(N)=O)C2=O`, the half-inhibitory concentration (IC50) against Heat shock protein HSP90 [3] was determined as 0.25 µM; at Heat shock protein HSP90 [4], 1 µM; on Heat shock protein HSP90 [5] it was 0.009 µM; at Heat shock protein HSP90 [6] it was 1 µM; in the assay on MCF7, 0.15 µM. In assay [2], the Ratio came out at 111.
Regarding `CCN(Cc1ccccc1)Cc1ccc(C(=O)NC2=C3C[C@@H](C)C[C@H](OC)[C@H](O)[C@@H](C)/C=C(\C)[C@H](OC(N)=O)[C@@H](OC)/C=C\C=C(/C)C(=O)NC(=CC2=O)C3=O)cc1`, the IC50 at Heat shock protein HSP90 [3] came to 0.14 µM; at Heat shock protein HSP90 [4] it was 1.1 µM; at Heat shock protein HSP90 [5] it was 0.012 µM; on Heat shock protein HSP90 [6], 1 µM; in the assay with MCF7, 0.2 µM. Besides, the Ratio in assay [2] is 92.
